# Shown are actives, neighbours in structure and some others; about 2.5% of the full set was active somewhere.
# TRPC6 act – mouse TRPC6 channel activators, primary screen, cell-based, HEK293, membrane potential dye. HEK293-TRPC6 membrane potential dye fluorescence; active compounds read high. AID 2550, 2010. hit rate 0.13% among 310,000. B-score at 10 µM. Short transient receptor potential channel 6 (Mus musculus), Q61143;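 active means B-score of the integrated fluorescence ratio above library mean plus 3 SD, and starting fluorescence ratio within library mean plus 5 SD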;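 further: higher score means more depolarization so channel activation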
# TRPC4 potent – positive allosteric modulators of TRPC4, primary screen, cell-based, mouse TRPC4beta, HEK293 mu-opioid, Fluo-4 calcium; Short transient receptor potential channel 4 (Mus musculus), Q9QUQ5; DAMGO EC20, Fluo-4 Ca2+ flux; active compounds read high; B-score at 10 µM; hit rate 0.42% among 310,000; AID 2227, 2009;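 active means B-score of calcium response area above 5 SD of library B-scores, with initial fluorescence ratio within 5 SD of library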;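 further: B-score of integrated fluorescence ratio over time as area under calcium response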
# TRPC4 act – activators of mouse TRPC4 channel, primary screen, Fluo4 calcium, HEK293 TRPC4beta/mu-opioid cells; Fluo4 calcium fluorescence; active compounds read high; B-score at 10 µM; AID 2237, 2010; hit rate 0.49% among 310,000; Short transient receptor potential channel 4 (Mus musculus), Q9QUQ5;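 active means B-score above 5 SD of library B-scores, and initial fluorescence ratio not above library mean plus 5 SD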;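 further: positive B-score marks a calcium rise read as TRPC4 activation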
#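 Assay system – TRPC4beta and mu-opioid receptor HEK293 stable cells · Measured by – Fluo4 fluorescence, kinetic · Schedule – dye loading 45 min room temperature, 110 s kinetic read · Read-out – B-scored integrated calcium fluorescence ratio · Controls – buffer and maximal DAMGO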
# TRPC4 block – inhibitors of mouse TRPC4 channel, primary screen, Fluo4 calcium, HEK293 TRPC4beta/mu-opioid cells; Short transient receptor potential channel 4 (Mus musculus), Q9QUQ5; DAMGO-evoked Fluo4 calcium flux; active compounds read low; B-score at 10 µM; hit rate 0.39% among 300,000; AID 2247, 2010;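 active means B-score over 3 SD under the library average, no early fluorescence shift, positive overall ratio signal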
#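 Assay system: Stable TRPC4beta/mu-opioid receptor HEK293 cells | Reagent: DAMGO in two steps, submaximal then maximal | Compound dosing: Single concentration per test compound | Signal: Fluo4 Ca2+ flux fluorescence | Evaluation: Per-well B score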
# Platelet DG rel – inhibitors of platelet dense granule secretion, primary screen, cell-based, MLPCN, human platelets; human platelet-rich plasma, SFLLRN dense granule ATP release, luminescence; inhibition, %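 (compounds screened at 7.5 µM in platelet-rich plasma)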; hit rate 0.22% among 300,000;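 active means mean replicate score, as percent of positive control, at or above 50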
# TRPC6 inh – mouse TRPC6 channel inhibitors, primary screen, cell-based, HEK293, membrane potential dye. Short transient receptor potential channel 6 (Mus musculus), Q61143. B-score at 10 µM. hit rate 1.1% among 310,000. ACh-evoked depolarization; active compounds read low;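 active means B-score under library mean minus 3 SD, initial fluorescence not abnormally high, positive integrated signal ratio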;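 further: B-score derived from integrated fluorescence ratio over the kinetic read; more negative B-score means stronger inhibition of depolarization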
# An asterisk follows results filed as active; i = inactive; ? = inconclusive.
SMILES,TRPC6 act,TRPC4 potent,TRPC4 act,TRPC4 block,Platelet DG rel,TRPC6 inh
CCc1ccc2[nH]c(=O)c(C3C(C#N)=C(N)Oc4c3ccc3cccnc43)cc2c1 (configuration not stated),i,i,i,i,4,-5.9*
COCCn1c(SCC(=O)N2CCOCC2)nc2ccccc2c1=O,i,i,i,i,15,i
Cc1sc2ncnc(NC3CCN(Cc4ccccc4)CC3)c2c1C,i,i,193*,i,6,i
Cc1cccc(NC(=O)c2ccc(NCCO)c([N+](=O)[O-])c2)n1,i,i,i,i,85*,i
COc1ccc(NC(=O)c2ccccc2Oc2ccccc2)cc1,i,i,i,i,-3,i
COc1ccc(SC[C@H](Cc2ccccc2)N2CCN(C)CCC2=O)cc1,i,i,i,-8*,-10,i
CCN(CC)CCn1c2c(c(SCC(=O)Nc3ccc(F)c(F)c3)nc1=O)CCC2,i,i,i,i,0,i
Cc1ccc(C(=O)NNC(=S)NC(=O)c2ccccc2)cc1,i,i,218*,i,18,i
CC(=O)NCCn1c(SCc2cc(=O)n3cc(Cl)ccc3n2)nc2ccccc2c1=O,i,i,i,i,2,i
CCN1CCN(CCC(=O)Nc2ccccc2OC)CC1,i,19*,i,i,-4,i
CCOC(=O)/C(C#N)=C/c1cn(CCOc2ccc(OC)cc2)c2ccccc12,i,i,i,i,-1,i
CC1(c2ccc(OC(F)F)cc2)NC(=O)N(CC(=O)Nc2ccccc2)C1=O (configuration not stated),i,i,68*,i,-10,i
Cc1cc(OCc2cc(C(=O)NCCN3CCCCC3CO)no2)cc(C)c1Cl (configuration not stated),i,i,i,-7*,0,i
C=C(c1ccccc1C)[n+]1ccccc1,i,i,i,i,0,i
CCN1CCN(c2ccc(S(=O)(=O)N3CCCCC3)cc2NC(=O)CC(C)c2ccccc2)CC1 (configuration not stated),i,i,118*,i,-2,i
Cn1c(SCC(=O)O)nnc1-c1ccc(NC(=O)c2ccc(Cl)c(Cl)c2)cc1,i,i,i,i,-2,i
CCN1CCN(c2ncnc3scc(-c4ccc(C)c(C)c4)c23)CC1,i,i,i,i,-3,i
Cc1onc(-c2c(F)cccc2Cl)c1C(=O)N1CCN(c2ncc(Br)cn2)CC1,i,i,86*,i,-38,i
Cc1cc(OCCCCCNCCO)cc(C)c1Cl,i,i,i,i,-1,i
CCN(CC)S(=O)(=O)c1ccc2c(c1)nc(CCC(=O)Nc1ccc3c(c1)OCO3)n2C,i,i,i,i,-3,i
O=C(O)CC(c1ccccc1)N1C(=O)c2cccc([N+](=O)[O-])c2C1=O (configuration not stated),i,i,i,i,9,i
COc1ccc(C2c3c(-c4ccccc4O)n[nH]c3C(=O)N2Cc2ccco2)cc1OC (configuration not stated),i,i,i,i,0,i
CN(C)CCOC(=O)c1sc2ccccc2c1Cl,i,i,92*,i,1,i
COc1ccc(C2CC(=O)N3CN(c4ccc(C)c(Cl)c4)CSC3=C2C#N)cc1OC (configuration not stated),i,i,i,-6*,?,i
Cc1ccc(C)c(N2CCN(C(=O)CCS(=O)(=O)c3ccc4c(c3)oc(=O)n4C)CC2)c1,i,i,i,i,17,i
COC(=O)CCCC1=CC2=CC(=O)C(C)(OC(=O)c3ccc(Cl)nc3)C(=O)C2=CO1 (configuration not stated),i,i,i,i,0,i
